# Measurements as given in ChEMBL document CHEMBL1122709, “Synthesis and biological activity of a new class of cytotoxic agents: N-(3-oxoprop-1-enyl)-substituted pyrimidines and purines” (J Med Chem, 1984).
# pIC50: −log10 of the molar value.
# Columns and labels:
# HeLa [1] = experiment: Inhibition of HeLa cells growth (cytotoxicity); assay type: functional; conditions: Homo sapiens, read-out: ID50 (the source's name)
# Outline: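 HeLa cells in complete medium, grown to 1.7 × 10^5/mL (100 mL culture). Incubated 16 h with varying concentrations of inhibitor, then growth inhibition assessed.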
# HeLa [2] = experiment: Inhibition of macromolecular synthesis in HeLa cells assayed by the incorporation of radioactive thymidine into DNA; assay type: functional, cell-based; conditions: Homo sapiens
# Outline: (§1)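 HeLa S3 suspension culture in MEM with 5% fetal calf serum and 2 mM L-glutamine. Cells incubated with 0.5 μCi of labeled precursor: [methyl-3H]thymidine for DNA, [5,6-3H]uridine (40 Ci/mmol) for RNA, L-[4,5-3H]leucine (56 Ci/mmol) for protein. Synthesis rate taken as precursor uptake into cold TCA-insoluble material.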
# HeLa [3] = experiment: Inhibition of macromolecular synthesis in HeLa cells assayed by the incorporation of radioactive uridine into RNA; assay type: functional, cell-based; conditions: Homo sapiens; outline: as §1
# HeLa [4] = experiment: Inhibition of macromolecular synthesis in HeLa cells assayed by the incorporation of radioactive leucine into protein; assay type: functional, cell-based; conditions: Homo sapiens; outline: as §1
# [5] = Compound was evaluated for its half-life when nucleophile was added in solution buffered at pH 7.2 in the presence of aminoethanol; assay type: ADME; conditions: buffered solution with added nucleophile (aminoethanol)
# Outline: (§2)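 Half-life of each compound measured in aqueous solution buffered at pH 7.2 with a nucleophile, glutathione or aminoethanol, added. Reaction followed kinetically as disappearance of the propenal.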
# [6] = Compound was evaluated for its half-life when nucleophile was added in solution buffered at pH 7.2 in the presence of glutathione; assay type: ADME; conditions: buffered solution with added nucleophile (glutathione); outline: as §2
pIC50 (HeLa [2]),pIC50 (HeLa [3]),pIC50 (HeLa [4]),half-life [5] [h],half-life [6] [min],Structure (SMILES),pIC50 (HeLa [1])
4.52,4.52,4.52,,,O=C/C=C/n1ccc(=O)[nH]c1=O,5.40
< 4.00,< 4.00,< 4.00,,,Nc1ccn(/C=C/C=O)c(=O)n1,4.82
< 4.00,< 4.00,< 4.00,,,Cc1cn(/C=C/C#N)c(=O)[nH]c1=O,
5.00,4.82,4.82,,,Cc1cn(C)c(=O)n(/C=C/C=O)c1=O,5.52
< 4.00,< 4.00,< 4.00,,,Cc1cn(/C=C/CO)c(=O)[nH]c1=O,
< 4.00,4.30,< 4.00,,,Nc1nc(O)c2ncn(/C=C/C=O)c2n1,4.62
4.22,4.00,4.00,,,CCOC(=O)/C=C/n1cnc2c(N)ncnc21,
4.22,< 4.00,4.10,,,O=C/C=C/n1cc(C(F)(F)F)c(=O)[nH]c1=O,
< 4.00,< 4.00,< 4.00,,,CC(=O)/C=C/n1cc(C)c(=O)[nH]c1=O,
4.64,4.00,4.60,18,3.5,Cc1cn(/C=C/C=O)c(=O)[nH]c1=O,6.00
4.70,4.70,4.70,,,Cc1cn(COCCO)c(=O)n(/C=C/C=O)c1=O,5.22
4.52,< 4.00,< 4.00,15,2.1,Nc1ncnc2c1ncn2/C=C/C=O,5.70
4.40,4.00,< 4.00,,,Cc1cn([C@@H]2O[C@H](CO)[C@@H](O)[C@@H]2O)c(=O)n(/C=C/C=O)c1=O,4.40
< 4.00,4.00,< 4.00,,,Cc1cn([C@@H]2O[C@H](CO)[C@@H](O)[C@H]2O)c(=O)n(/C=C/C=O)c1=O,
6.10,4.82,4.82,,,O=C/C=C/n1c(=O)ccn([C@H]2C[C@H](O)[C@@H](CO)O2)c1=O,6.00
4.00,4.00,< 4.00,,,N#C/C=C/n1c(=O)ccn([C@H]2C[C@H](O)[C@@H](CO)O2)c1=O,
5.82,5.22,< 4.00,,,CC(=O)/C=C/n1c(=O)ccn([C@H]2C[C@H](O)[C@@H](CO)O2)c1=O,5.22
6.30,4.70,4.82,25,8,Cc1cn([C@H]2C[C@H](O)[C@@H](CO)O2)c(=O)n(/C=C/C=O)c1=O,6.00
5.30,5.30,< 4.00,,,Cc1cn([C@H]2C[C@H](O)[C@@H](CO)O2)c(=O)n(/C=C/CO)c1=O,4.22
6.52,4.10,4.82,,,O=C/C=C/n1c(=O)c(I)cn([C@H]2C[C@H](O)[C@@H](CO)O2)c1=O,4.70
< 4.00,< 4.00,< 4.00,,,Cc1cn(/C=C/C=N/O)c(=O)[nH]c1=O,
< 4.00,< 4.00,< 4.00,,,O=C/C=C/n1cc(CO)c(=O)[nH]c1=O,
4.22,4.05,4.40,,,O=C/C=C/n1cc(F)c(=O)[nH]c1=O,5.52
5.00,5.52,< 4.00,,,O=C/C=C/n1c(=O)ccn(C2O[C@H](CO)[C@@H](O)[C@H]2O)c1=O (stereo partly drawn),5.05
